Drawing on ChEMBL document CHEMBL1153722, “Design, synthesis, and characterization of peptide-based rab geranylgeranyl transferase inhibitors” (J Med Chem, 2009), this text covers inhibition for 56 molecules.

Peptide text beside a SMILES is read from it. * marks the point of attachment. Hydrocinnamoyl = O=C(CCc1ccccc1)*; Undecanoyl = CCCCCCCCCCC(=O)*; Nicotinoyl = O=C(c1cccnc1)*; Piperidide = C1CCN(*)CC1

For the experiment, the species on record is Rattus norvegicus. The experiment is described as follows: Inhibition of rat recombinant Rab geranylgeranyltransferase at 100 uM in presence of canine Rab7 and rat REP1 NBD-FPP based continuous fluorimetric assay. A digest of the protocol:
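Continuous fluorometric assay in 96/384-well format: 3 μM Rab7, 3 μM REP1, 9 μM NBD-FPP and 400 nM RabGGTase, with or without inhibitor. […] IC50 was calculated from three independent measurements.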
In the case of `COC(=O)[C@H](CO)NC(=O)CNC(=O)[C@H](Cc1ccccc1)NC(=O)C1COC(c2ccccc2)=N1` (stereo partly specified), the inhibition (commonly the change of the read-out against control, counted positive when it falls) worked out at 136%.

`O=C(CNC(=O)[C@H](Cc1ccc(O)cc1)NC(=O)c1coc(-c2ccccc2)n1)N[C@@H](Cc1c[nH]c2ccccc12)C(=O)O`: the inhibition stood at 59%. As for `CC[C@H](C)[C@H](NC(=O)[C@H](Cc1ccccc1)NC(=O)c1cccnc1)C(=O)N[C@@H](CCCNC(=N)N)C(=O)O` (Nicotinoyl-Phe-Ile-Arg-OH), the inhibition amounted to 119%.

In the case of `NC(=O)CC[C@H](NC(=O)[C@H](Cc1ccccc1)NC(=O)CNC(=O)CCc1ccccc1)C(=O)NNc1ccccc1`, the inhibition is 75%. The result for `CCCCCCCCCCCCCCCCNC(=O)[C@H](CC1CCCC1)NC(=O)[C@H](CCC(N)=O)NC(=O)[C@@H](NC(=O)CCC(O)CBr)[C@@H](C)O` (stereo partly specified) reads 75%. The result for `O=C(N[C@@H](Cc1ccc(O)cc1)C(=O)N[C@@H](Cc1ccc(O)cc1)C(=O)N[C@@H](Cc1ccc(O)cc1)C(=O)O)OCc1ccccc1` reads 51%; that for `O=C(CNC(=O)[C@H](Cc1c[nH]cn1)NC(=O)OCc1ccccc1)N[C@@H](Cc1ccc(O)cc1)C(=O)Nc1nccs1`, 82%; that for `CN(CCc1ccccn1)C(=O)[C@H](Cc1ccc(O)cc1)NC(=O)CNC(=O)[C@H](Cc1c[nH]cn1)NC(=O)OCc1ccccc1`, 85%. Consider `O=C(CCc1ccccc1)N[C@@H](CO)C(=O)N[C@@H](Cc1ccccc1)C(=O)N[C@@H](CO)C(=O)N1CCCCC1` (Hydrocinnamoyl-Ser-Phe-Ser-Piperidide), for which the inhibition is 62%. The result for `CC(C)C[C@H](NC(=O)[C@H](CO)NC(=O)[C@H](Cc1ccccc1)NC(=O)/C=C/c1ccc(F)cc1)C(=O)NNc1ccccc1` reads 95%.

Turning to `CCCCCCCCCCC(=O)N[C@@H](Cc1c[nH]cn1)C(=O)N[C@@H](Cc1c[nH]cn1)C(=O)N[C@@H](Cc1ccc(O)cc1)C(=O)O` (Undecanoyl-His-His-Tyr-OH), the inhibition was determined as 51%. With `CCCCCCCCCCC(=O)N[C@@H](Cc1c[nH]cn1)C(=O)N[C@@H](Cc1ccccc1)C(=O)N[C@@H](Cc1ccc(O)cc1)C(=O)N(C)OC` the figure was 76%; with `CC(C)(C)Oc1ccc(C[C@H](NC(=O)c2coc(-c3ccccc3)n2)C(=O)NCC(=O)N[C@@H](Cc2c[nH]c3ccccc23)C(=O)O)cc1`, 32%; with `O=C(CNC(=O)[C@H](Cc1ccc(O)cc1)NC(=O)c1coc(-c2ccccc2)n1)N[C@@H](Cc1ccccc1)C(=O)O`, 65%. Regarding `CC(C)C[C@H](NC(=O)[C@H](CO)NC(=O)[C@H](Cc1ccccc1)NC(=O)CCc1ccccc1)C(=O)O`, the inhibition is 80%. The result for `O=C(CCc1ccc(-c2ccccc2)cc1)N[C@H](Cc1cnc[nH]1)C(=O)N[C@@H](Cc1ccc(O)cc1)C(=O)N[C@@H](Cc1ccccc1)C(=O)O` reads 48%. In the case of `CC(C)C[C@H](NC(=O)[C@H](CO)NC(=O)[C@H](Cc1ccccc1)NC(=O)CCc1ccccc1)C(=O)OCCCl`, the inhibition is 97%.

Consider `O=C(CNC(=O)c1coc(-c2ccccc2)n1)NCC(=O)N[C@@H](Cc1cn(C(c2ccccc2)(c2ccccc2)c2ccccc2)cn1)C(=O)Nc1ccc(F)cc1F`, for which the inhibition came out at 6%. `O=C(CNC(=O)[C@H](Cc1ccc(O)cc1)NC(=O)c1ccc(F)cc1)N[C@@H](Cc1ccc(O)cc1)C(=O)N1CCOCC1`: the inhibition is 108%. In the case of `O=C(CNC(=O)[C@@H]1CCCN1C(=O)/C=C/c1ccccc1)N[C@@H](Cc1ccccc1)C(=O)O`, the inhibition was 71%. With `CCC/C=C\c1ccccc1/C=C/C(=O)N[C@H](Cc1ccc(O)cc1)C(=O)N(C)[C@@H](Cc1ccc(OC)cc1)C(=O)N(C)[C@@H](Cc1ccccc1)C(=O)OCc1c[nH]c(=O)[nH]c1=O`, the inhibition was 75%. With `CC[C@H](C)[C@H](NC(=O)c1ccc(-c2ccccc2)cc1)C(=O)N[C@@H](C(=O)N[C@@H](CCC(N)=O)C(=O)NN)C(C)C` the figure was 84%; with `CCCCCCCCCCC(=O)N[C@@H](Cc1ccc(O)cc1)C(=O)N[C@@H](Cc1c[nH]cn1)C(=O)N[C@@H](Cc1ccc(O)cc1)C(=O)OCCN`, 61%.

Regarding `CC[C@H](C)[C@H](NC(=O)/C=C/c1ccc(F)cc1)C(=O)N[C@@H](C)C(=O)N[C@@H](CCC(N)=O)C(=O)OC`, the inhibition came to 83%. The result for `CCCCCCCCCCCOc1ccc(C(=O)N[C@@H](Cc2c[nH]cn2)C(=O)N[C@@H](Cc2ccc(O)cc2)C(=O)N[C@@H](Cc2ccccc2)C(=O)NCCCCN)cc1` reads 127%; that for `O=C(CNC(=O)[C@H](Cc1cn(C(c2ccccc2)(c2ccccc2)c2ccccc2)cn1)NC(=O)c1coc(-c2ccccc2)n1)N[C@@H](Cc1cn(C(c2ccccc2)(c2ccccc2)c2ccccc2)cn1)C(=O)O`, 95%. With `CCCCCCCCCCCOc1ccc(C(=O)N[C@@H](Cc2c[nH]cn2)C(=O)N[C@@H](Cc2ccc(O)cc2)C(=O)N[C@@H](Cc2ccccc2)C(=O)N2CCOCC2)cc1` the figure was 87%. Take `CCCCCCCCCCC(=O)N[C@@H](Cc1c[nH]cn1)C(=O)N[C@@H](Cc1ccccc1)C(=O)N[C@@H](Cc1ccc(O)cc1)C(=O)OCCN`: the inhibition is 61%.

As for `CC[C@H](C)[C@H](NC(=O)CCc1ccc(F)cc1)C(=O)N[C@@H](C)C(=O)N[C@@H](CCC(N)=O)C(=O)NNc1ccccc1`, the inhibition is 81%.

In the case of `CC[C@H](C)[C@H](NC(=O)c1ccc(-c2ccccc2)cc1)C(=O)N[C@@H](C(=O)N[C@@H](CCC(N)=O)C(=O)OCCc1scnc1C)C(C)C`, the inhibition turned out to be 86%. With `C[C@H](NC(=O)[C@@H](NC(=O)c1ccc(-c2ccccc2)cc1)[C@@H](C)O)C(=O)N[C@@H](CCC(=O)O)C(=O)OCCCCO` the figure was 101%. The result for `CC(C)C[C@H](NC(=O)[C@H](CO)NC(=O)[C@H](Cc1ccccc1)NC(=O)c1ccc(-c2ccccc2)cc1)C(N)=O` reads 110%. With `Cc1nc(C)c(C(=O)OC[C@H](NC(=O)[C@H](C)NC(=O)[C@H](COC(=O)c2oc(C)nc2C)NC(=O)c2coc(-c3ccccc3)n2)C(=O)O)o1` the figure was 95%; with `CCCCCCCCCCCOc1ccc(C(=O)N[C@@H](Cc2c[nH]cn2)C(=O)N[C@@H](Cc2ccc(O)cc2)C(=O)N[C@@H](Cc2ccccc2)C(=O)N(C)CCc2ccccn2)cc1`, 101%; with `CC(C)CCNC(=O)[C@H](Cc1ccccc1)NC(=O)CNC(=O)[C@@H]1CCCN1C(=O)/C=C/c1ccccc1`, 80%. For `O=C(CNC(=O)[C@H](Cc1c[nH]cn1)NC(=O)c1coc(-c2ccccc2)n1)N[C@@H](Cc1ccc(O)cc1)C(=O)O`, the inhibition came out at 99%. Consider `O=C(N[C@@H](Cc1c[nH]cn1)C(=O)N[C@@H](Cc1ccc(O)cc1)C(=O)N[C@@H](Cc1ccccc1)C(=O)O)OCc1ccccc1OCc1ccccc1`, for which the inhibition is 15%. Take `CCCCCCCCCCC(=O)N[C@@H](Cc1c[nH]cn1)C(=O)N[C@@H](Cc1cnc[nH]1)C(=O)N[C@@H](Cc1ccc(O)cc1)C(=O)OCCN`: the inhibition is 97%. With `C[C@@H](O)[C@H](NC(=O)C(Br)C(Br)c1ccccc1)C(=O)N[C@@H](Cc1ccccc1)C(=O)N[C@@H](CCC(N)=O)C(=O)OCCCl` (stereo partly specified) the figure was 64%. The result for `C[C@@H](NC(=O)CCc1ccccc1)C(=O)N[C@@H](Cc1ccccc1)C(=O)N[C@@H](CCC(N)=O)C(=O)O` reads 111%; that for `CC(C)C[C@H](NC(=O)[C@H](COC(C)(C)C)NC(=O)[C@H](Cc1ccccc1)NC(=O)CCc1ccccc1)C(=O)O`, 88%; that for `COc1ccc(NC(=O)[C@H](CCC(N)=O)NC(=O)[C@H](Cc2ccccc2)NC(=O)[C@H](CO)NC(=O)CCc2ccccc2)cc1`, 101%.

For `C[C@@H](O)[C@H](NC(=O)/C=C/c1ccccc1)C(=O)N[C@@H](Cc1ccccc1)C(=O)N[C@@H](CCC(N)=O)C(=O)Nc1ccc(F)c(Cl)c1`, the inhibition amounted to 91%.

As to `COc1ccc(C[C@@H](C(=O)N(C)[C@@H](Cc2ccccc2)C(=O)N2CCC(C(N)=O)CC2)N(C)C(=O)[C@@H](Cc2ccc(O)cc2)NC(=O)OCc2ccc([N+](=O)[O-])cc2)cc1`, the inhibition stood at 75%. With `COC(=O)[C@H](CCC(=O)O)NC(=O)[C@H](C)NC(=O)[C@@H](NC(=O)c1ccc(-c2ccccc2)cc1)[C@@H](C)O` the figure was 101%; with `O=C(CNC(=O)c1coc(-c2ccccc2)n1)N[C@@H](Cc1c[nH]cn1)C(=O)N[C@@H](Cc1ccccc1)C(=O)O`, 84%.

In the case of `C[C@@H](O)[C@H](NC(=O)C(Br)C(Br)c1ccccc1)C(=O)N[C@@H](Cc1ccccc1)C(=O)N[C@@H](CCC(N)=O)C(=O)OCCCCO` (stereo partly specified), the inhibition stood at 60%. The result for `O=C(/C=C/c1ccccc1)N[C@@H](Cc1ccccc1)C(=O)N[C@@H](Cc1ccccc1)C(=O)N[C@@H](Cc1ccc(O)cc1)C(=O)O` reads 50%. For `O=C(CNC(=O)[C@H](Cc1c[nH]cn1)NC(=O)OCc1ccccc1)N[C@@H](Cc1ccc(O)cc1)C(=O)c1nc2ccccc2[nH]1`, the inhibition came to 66%. Consider `C=CCOC(=O)[C@H](Cc1cn(C(c2ccccc2)(c2ccccc2)c2ccccc2)cn1)NC(=O)[C@H](Cc1ccccc1)NC(=O)CNC(=O)c1csc(-c2cccs2)n1`, for which the inhibition came to 136%. The result for `Nc1ccccc1NC(=O)[C@H](Cc1ccc(O)cc1)NC(=O)CCNC(=O)[C@H](Cc1c[nH]cn1)NC(=O)OCc1ccccc1` reads 80%; that for `CC(C)C[C@H](NC(=O)[C@H](COC(C)(C)C)NC(=O)[C@H](Cc1ccccc1)NC(=O)/C=C/c1ccc(F)cc1)C(=O)O`, 103%. In the case of `COC(=O)[C@H](CC(C)C)NC(=O)[C@H](CO)NC(=O)[C@H](Cc1ccccc1)NC(=O)/C=C/c1ccc(F)cc1`, the inhibition was 57%.

`CON(C)C(=O)[C@H](CCC(=O)O)NC(=O)[C@H](C)NC(=O)[C@@H](NC(=O)c1ccc(-c2ccccc2)cc1)[C@@H](C)O`: the inhibition worked out at 102%. The result for `CCCCCCCCCCC(=O)N[C@@H](Cc1c[nH]cn1)C(=O)N[C@@H](Cc1ccccc1)C(=O)N[C@@H](Cc1ccc(O)cc1)C(=O)NCC(O)CO` (stereo partly specified) reads 53%; that for `O=C(CCNC(=O)[C@H](Cc1c[nH]cn1)NC(=O)OCc1ccccc1)N[C@@H](Cc1ccc(O)cc1)C(=O)NCC(O)CO` (stereo partly specified), 89%.
